According to ChEMBL document CHEMBL1130387, “Design of a potent combined pseudopeptide endothelin-A/endothelin-B receptor antagonist, Ac-DBhg16-Leu-Asp-Ile-[NMe]Ile-Trp21 (PD 156252): examination of its pharmacokinetic and spectral properties” (J Med Chem, 1997):
Numbered stars: 1 amine (or outer) side, 2 acyl side, 3 side chain; on linkers, the order of the positions; unused ones are H or OH. Square brackets hold non-standard residues; d marks the D form. Peptide text beside a SMILES is read from it. dGly(5-dibenzosuberyl) = N[C@@H](C(=O)O)C1c2ccccc2CCc2ccccc21; X2 = O=C([C@@H](N[*:1])C1c2ccccc2CCc2ccccc21)[*:2]; NMeDip = CN[C@H](C(=O)O)C(c1ccccc1)c1ccccc1; NMeW = CN[C@@H](Cc1c[nH]c2ccccc12)C(=O)O; Dip = N[C@H](C(=O)O)C(c1ccccc1)c1ccccc1; NMeI = CC[C@H](C)[C@H](NC)C(=O)O; NMeD = CN[C@@H](CC(=O)O)C(=O)O

Assays:
[1] = Stability in rat intestinal perfusate; type: ADME
How it was run: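 Stability measured by incubation in rat intestinal perfusate in vitro. Values are the mean of at least three determinations ± SEM from two perfusate preparations. Perfusate leucine aminopeptidase activity was 0.05–0.32 nkat/mL. Degradation was also checked with a potato tuber carboxypeptidase inhibitor added.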

Oryctolagus cuniculus [2] = species: Oryctolagus cuniculus; experiment: Ability to antagonize endothelin -1 (ET-1) stimulated vasoconstriction in vitro in rabbit femoral artery; type: functional; conditions: read-out: pA2 (converted)
[3] = target: T1, Endothelin receptor type B (Rattus norvegicus, UniProt P21451); experiment: Inhibition of binding to Endothelin B receptor of rat cerebellar membranes.; type: cell membranes, Membrane
T1 sequence (P21451 whole entry): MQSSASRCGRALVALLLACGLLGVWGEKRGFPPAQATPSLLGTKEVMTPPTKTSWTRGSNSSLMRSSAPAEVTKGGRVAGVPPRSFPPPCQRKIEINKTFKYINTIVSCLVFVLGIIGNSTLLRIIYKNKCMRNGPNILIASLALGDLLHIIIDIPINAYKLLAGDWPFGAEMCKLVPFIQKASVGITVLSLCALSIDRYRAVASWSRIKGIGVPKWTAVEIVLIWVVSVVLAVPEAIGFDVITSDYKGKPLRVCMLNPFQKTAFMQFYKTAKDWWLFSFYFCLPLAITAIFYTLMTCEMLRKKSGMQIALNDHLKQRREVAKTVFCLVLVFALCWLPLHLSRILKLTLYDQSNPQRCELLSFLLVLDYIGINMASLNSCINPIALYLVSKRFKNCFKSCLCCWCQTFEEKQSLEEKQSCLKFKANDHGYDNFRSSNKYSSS
How it was run: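 Competition binding assays: ETA on rabbit renal vascular smooth muscle cells, ETB on rat cerebellar membranes. Each IC50 comes from a single competition experiment with points measured in duplicate. Where more than one IC50 was determined, values are given as mean ± SEM.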

Caco-2 = experiment: Permeability in Caco-2 Cell monolayers for the compound; type: functional, cell-based; conditions: Homo sapiens
How it was run: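 Transport measured across Caco-2 monolayers (human colon adenocarcinoma line that differentiates to an enterocyte-like phenotype). Each value is the mean of three to five cell monolayers, with standard errors.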

Oryctolagus cuniculus [4] = species: Oryctolagus cuniculus; experiment: Ability to antagonize […] SRTX-6c stimulated vasoconstriction in vitro in rabbit pulmonary artery; type: functional; conditions: read-out: pA2 (converted)

IC50 [3]	SMILES	half-life [1]	Permeability (10e4*cm min-1) (Caco-2)	also measured
600 nM	CC[C@H](C)[C@H](NC(=O)[C@H](CC(=O)O)NC(=O)[C@H](CC(C)C)N(C)C(=O)[C@H](NC(C)=O)C(c1ccccc1)c1ccccc1)C(=O)N[C@H](C(=O)N[C@@H](Cc1c[nH]c2ccccc12)C(=O)O)[C@@H](C)CC	–	–	–
1500 nM	CC[C@H](C)[C@H](NC(=O)[C@@H](NC(=O)[C@H](CC(=O)O)N(C)C(=O)[C@H](CC(C)C)NC(=O)[C@@H](NC(C)=O)C(c1ccccc1)c1ccccc1)[C@@H](C)CC)C(=O)N[C@@H](Cc1c[nH]c2ccccc12)C(=O)O (Ac-[Dip]L[NMeD]IIW-OH)	–	–	–
8000 nM	CC[C@H](C)[C@H](NC(=O)[C@H](CC(=O)O)NC(=O)[C@H](CC(C)C)NC(=O)[C@H](C(c1ccccc1)c1ccccc1)N(C)C(C)=O)C(=O)N[C@H](C(=O)N[C@@H](Cc1c[nH]c2ccccc12)C(=O)O)[C@@H](C)CC (Ac-[NMeDip]LDIIW-OH)	–	–	–

More lines, now with the values behind:

SMILES	IC50 [3]	half-life [1]	Permeability (10e4*cm min-1) (Caco-2)	also measured
CC[C@H](C)[C@H](NC(=O)[C@H](CC(=O)O)NC(=O)[C@H](CC(C)C)NC(=O)[C@H](NC(C)=O)C1c2ccccc2CCc2ccccc21)C(=O)N(C)[C@H](C(=O)N[C@@H](Cc1c[nH]c2ccccc12)C(=O)O)[C@@H](C)CC	–	8.97 h	–	Kb (Oryctolagus cuniculus [2]): 50.1 nM
CC[C@H](C)[C@H](NC(=O)[C@@H](NC(=O)[C@H](CC(=O)O)NC(=O)[C@H](CC(C)C)NC(=O)[C@H](NC(C)=O)C(c1ccccc1)c1ccccc1)[C@@H](C)CC)C(=O)CNC(=O)[C@@H](N)Cc1c[nH]c2ccccc12	> 250 nM	–	–	–
CC[C@@H](C)[C@H](C(=O)N[C@@H](Cc1c[nH]c2ccccc12)C(=O)O)N(C)C(=O)[C@@H](NC(=O)[C@@H](CC(=O)O)NC(=O)[C@H](CC(C)C)NC(=O)[C@H](NC(C)=O)C1c2ccccc2CCc2ccccc21)[C@@H](C)CC	–	–	6.3	–
CC[C@H](C)[C@H](NC(=O)[C@H](CC(=O)O)NC(=O)[C@H](CC(C)C)NC(=O)[C@@H](NC(C)=O)C(c1ccccc1)c1ccccc1)C(=O)N[C@H](C(=O)N[C@@H](Cc1c[nH]c2ccccc12)C(=O)O)[C@@H](C)CC (Ac-[Dip]LDIIW-OH)	–	0.302 h	2	Kb (Oryctolagus cuniculus [4]): 501 nM; Kb (Oryctolagus cuniculus [2]): 251 nM
CC[C@H](C)[C@H](NC(=O)[C@H](CC(=O)O)NC(=O)[C@H](CC(C)C)NC(=O)[C@@H](NC(C)=O)C(c1ccccc1)c1ccccc1)C(=O)N[C@H](C(=O)N(C)[C@@H](Cc1c[nH]c2ccccc12)C(=O)O)[C@@H](C)CC (Ac-[Dip]LDII[NMeW]-OH)	11000 nM	–	–	–
CC[C@H](C)[C@H](NC(=O)[C@H](CC(=O)O)NC(=O)[C@H](CC(C)C)NC(=O)[C@@H](NC(C)=O)C(c1ccccc1)c1ccccc1)C(=O)N(C)[C@H](C(=O)N[C@@H](Cc1c[nH]c2ccccc12)C(=O)O)[C@@H](C)CC (Ac-[Dip]LDI[NMeI]W-OH)	80 nM	14.6 h	2	–
CC[C@H](C)[C@H](NC(=O)[C@H]([C@@H](C)CC)N(C)C(=O)[C@H](CC(=O)O)NC(=O)[C@H](CC(C)C)NC(=O)[C@@H](NC(C)=O)C(c1ccccc1)c1ccccc1)C(=O)N[C@@H](Cc1c[nH]c2ccccc12)C(=O)O (Ac-[Dip]LD[NMeI]IW-OH)	> 1000 nM	–	–	–
CC[C@H](C)[C@H](NC(=O)[C@H](CC(=O)O)NC(=O)[C@H](CC(C)C)NC(=O)[C@@H](NC(C)=O)C1c2ccccc2CCc2ccccc21)C(=O)N[C@H](C(=O)N[C@@H](Cc1c[nH]c2ccccc12)C(=O)O)[C@@H](C)CC (Ac-[X2]LDIIW-OH)	–	–	4.7	–
CC[C@H](C)[C@H](NC(=O)[C@H](CC(=O)O)NC(=O)[C@H](CC(C)C)NC(=O)[C@H](NC(C)=O)C1c2ccccc2CCc2ccccc21)C(=O)N[C@H](C(=O)N[C@@H](Cc1c[nH]c2ccccc12)C(=O)O)[C@@H](C)CC (Ac-[dGly(5-dibenzosuberyl)]LDIIW-OH)	–	0.177 h	–	Kb (Oryctolagus cuniculus [4]): 100 nM; Kb (Oryctolagus cuniculus [2]): 158 nM
